Data set [1] deals with Human immunodeficiency virus 1. Description: Antiviral activity against HIV1 3B infected in human H9 cells assessed as inhibition of viral replication after 3 days by p24 antigen capture assay. The settings on record: Human immunodeficiency virus 1, 3B, H9, 72 h. The data set is classed as functional, organism-based.
The nature of data set [2]: Therapeutic index, ratio of IC50 for human H9 cells to EC50 for HIV1 3B. Conditions: read-out: TI. Format: cell-based.
The subject of data set [3] is H9. Description: Cytotoxicity against human H9 cells after 3 days. Conditions: H9, 72 h. The data set is classed as cell-based. A digest of the protocol: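 Uninfected H9 lymphocytes, given the same 1 h mock incubation at 37° and washing, resuspended at 4 × 10^5 cells/ml. Cultured 3 days at 37° with compound. Cell density counted; IC50 = concentration inhibiting uninfected growth by 50%.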

Drawing on ChEMBL document CHEMBL1149027, “Anti-AIDS agents, 10. Acacetin-7-O-beta-D-galactopyranoside, an anti-HIV principle from Chrysanthemum morifolium and a structure-activity correlation with some related flavonoids” (J Nat Prod, 1994), this text covers EC50, selectivity ratio and IC50 for 35 molecules.

As a reminder, the EC50 is the midpoint of the concentration-response curve. Usually IC50 stands for the concentration at which inhibition is half-maximal. Lower therefore signals greater potency in that assay. Turning to `O=c1cc(-c2ccc(Cl)cc2)oc2cc(O)cc(O)c12`, the EC50 in data set [1] turned out to be 4 µM. For the same molecule, the selectivity ratio in data set [2] is 4. For the same molecule, in data set [3], half-maximal inhibition (IC50) was put at 16 µM.
For `O=c1cc(-c2ccccc2)oc2c([N+](=O)[O-])c(O)cc(O)c12`, in that order: 12 µM, 1 and 12 µM.
For `COc1ccc(-c2cc(=O)c3c(O)cc(O[C@@H]4O[C@H](CO[C@@H]5O[C@H](C)[C@@H](O)[C@H](O)[C@@H]5O)[C@@H](O)[C@H](O)[C@H]4O)cc3o2)cc1`, in data set [1], the EC50 is above 231 µM. In data set [3], this molecule gave an IC50 above 231 µM.
For `CC(=O)OC[C@H]1O[C@@H](Oc2cc(OC(C)=O)c3c(=O)cc(-c4ccc(OC(C)=O)c(OC(C)=O)c4)oc3c2)[C@H](OC(C)=O)[C@@H](OC(C)=O)[C@@H]1OC(C)=O`, in data set [1], the EC50 was found to be 6 µM. The selectivity ratio in data set [2] came out at 1. Also, the IC50 in data set [3] came to 6 µM.
On to `O=C(CNC(=O)OCc1ccccc1)Oc1cc(O)c2c(=O)cc(-c3ccccc3)oc2c1`, for which, in data set [1], the EC50 worked out at 9 µM. The selectivity ratio in data set [2] is 3. The same molecule showed an IC50 in data set [3] of 30 µM.
With `Nc1c(O)cc(O)c2c(=O)cc(-c3ccccc3)oc12`, the EC50 in data set [1] turned out to be 11 µM. Besides, the selectivity ratio in data set [2] was 3. For the same molecule, the midpoint of inhibition in data set [3], the IC50, lay at 34 µM.
In the same order, the values of `O=c1cc(-c2ccc(Br)cc2)oc2cc(O)cc(O)c12` are 5 µM, 4 and 21 µM.
For `CCCc1cc(=O)c2c(O)cc(O)cc2o1`, in that order: 27 µM, 3 and 73 µM.
In the same order, the values of `O=c1cc(-c2cccc(Cl)c2)oc2cc(O)cc(O)c12` are 4 µM, 3 and 14 µM.
For the molecule `O=c1cc(C2CCCCC2)oc2cc(O)cc(O)c12`, the EC50 in data set [1] was found to be 19 µM. In data set [2], the selectivity ratio came to 2. The molecule also had an IC50 in data set [3] of 42 µM.
In the same order, the values of `O=c1cc(-c2ccc(F)cc2)oc2cc(O)cc(O)c12` are 4 µM, 3 and 13 µM.
In the same order, the values of `COc1ccc(-c2cc(=O)c3c(O)cc(O[C@@H]4O[C@H](CO)[C@H](O)[C@H](O)[C@H]4O)cc3o2)cc1` are 8 µM, 5 and 37 µM.
For `O=c1cc(-c2ccccc2)oc2c([N+](=O)[O-])c(O)c([N+](=O)[O-])c(O)c12`, in that order: 372 µM, 1 and 372 µM.
Turning to `O=c1cc(-c2ccccc2Cl)oc2cc(O)cc(O)c12`, in data set [1], the EC50 was found to be 5 µM. Further, in data set [2], the selectivity ratio came to 3. In data set [3], this molecule showed a 50% inhibitory concentration (IC50) of 17 µM.
In the case of `O=c1cc(-c2ccc(O)cc2)oc2cc(O[C@@H]3O[C@H](CO)C(O)[C@H](O)[C@H]3O)cc(O)c12` (single isomer, unassigned) [APIGETRIN], the 50% effective concentration (EC50) in data set [1] was 61 µM. Besides, the selectivity ratio in data set [2] came out at 2. Moreover, the IC50 in data set [3] turned out to be 115 µM.
Turning to `O=c1cc(-c2ccccc2)oc2c(O)c(O)ccc12` [7,8-DIHYDROXYFLAVONE], in data set [1], the EC50 was found to be 10 µM. Besides, in data set [2], the selectivity ratio was found to be 1. For the same molecule, the IC50 in data set [3] was found to be 14 µM.
In the same order, the values of `O=c1cc(-c2ccc(O)cc2)oc2cc(O)cc(O)c12` [APIGENIN] are 9 µM, 4 and 35 µM.
For the molecule `O=C(O)[C@H]1O[C@@H](Oc2cc3oc(-c4ccccc4)cc(=O)c3c(O)c2O)[C@H](O)[C@@H](O)[C@@H]1O` [BAICALIN], the EC50 in data set [1] was 112 µM. Moreover, the selectivity ratio in data set [2] is below 1. 72 µM corresponded to half-maximal inhibition in data set [3] (IC50).
As for `CC(=O)Oc1cc(OC(C)=O)c2c(=O)cc(-c3ccccc3)oc2c1` [CHRYSIN DIACETATE], in data set [1], the EC50 came to 56 µM. In data set [3], the half-maximal inhibitory concentration (IC50) is above 373 µM.
Consider `O=c1cc(-c2ccccc2)oc2cc(O)cc(O)c12` [CHRYSIN], for which, in data set [1], the EC50 amounted to 5 µM. Besides, the selectivity ratio in data set [2] came out at 9. The molecule also displayed an IC50 in data set [3] of 47 µM.
With `Oc1cc(O)c2c(c1)O[C@H](c1ccc(O)c(O)c1)[C@@H](O)C2` [CIANIDANOL], the 50% effective concentration (EC50) in data set [1] was above 345 µM. The molecule also displayed an IC50 in data set [3] above 345 µM.
As to `O=c1c(O)c(-c2ccc(O)c(O)c2)oc2cc(O)ccc12` [FISETIN], in data set [1], the EC50 came out at 122 µM. For the same molecule, the selectivity ratio in data set [2] stood at 1. In data set [3], this molecule came in with an IC50 of 157 µM.
For `O=C1CC(c2ccccc2)Oc2ccccc21` (stereo not drawn) [FLAVANONE], in that order: 58 µM, 1 and 45 µM.
In the same order, the values of `O=c1cc(-c2ccccc2)oc2ccccc12` [FLAVONE] are 50 µM, 1 and 68 µM.
With `O=c1c(O)c(-c2ccccc2)oc2ccccc12` [FLAVONOL], the EC50 in data set [1] is 13 µM. The selectivity ratio in data set [2] was 1. For the same molecule, the IC50 in data set [3] was 17 µM.
In the same order, the values of `O=c1c(O)c(-c2ccccc2)oc2cc(O)cc(O)c12` [GALANGIN] are 28 µM, 2 and 44 µM.
In the same order, the values of `O=c1cc(-c2ccc(O)c(O)c2)oc2cc(O[C@@H]3O[C@H](CO)[C@@H](O)[C@H](O)[C@H]3O)cc(O)c12` [GALUTEOLIN] are 7 µM, 3 and 25 µM.
Consider `COc1ccc([C@@H]2CC(=O)c3c(O)cc(O[C@@H]4O[C@H](CO[C@@H]5O[C@@H](C)[C@H](O)[C@@H](O)[C@H]5O)[C@@H](O)[C@H](O)[C@H]4O)cc3O2)cc1O` [HESPERIDIN], for which, in data set [1], the EC50 was above 164 µM. The molecule further yielded an IC50 in data set [3] above 164 µM.
On to `O=c1cc(-c2ccc(O)c(O)c2)oc2cc(O)cc(O)c12` [LUTEOLIN], for which, in data set [1], the 50% effective concentration (EC50) amounted to 10 µM. Besides, the selectivity ratio in data set [2] stood at 2. In data set [3], this molecule had an IC50 of 16 µM.
As to `O=c1c(O)c(-c2ccc(O)cc2O)oc2cc(O)cc(O)c12` [MORIN], the EC50 in data set [1] was above 331 µM. This molecule also came in with an IC50 in data set [3] above 331 µM.
Turning to `O=c1c(O)c(-c2cc(O)c(O)c(O)c2)oc2cc(O)cc(O)c12` [MYRICETIN], the EC50 in data set [1] was 35 µM. For the same molecule, in data set [2], the selectivity ratio is 2. In data set [3], this molecule displayed a half-maximal inhibitory concentration (IC50) of 69 µM.
In the same order, the values of `O=C1C[C@@H](c2ccc(O)cc2)Oc2cc(O)cc(O)c21` [NARINGENIN] are 92 µM, 3 and 294 µM.
In the same order, the values of `Cc1cc(=O)c2c(O)cc(O)cc2o1` [NOREUGENIN] are 49 µM, 4 and 214 µM.
For `O=c1c(O)c(-c2ccc(O)c(O)c2)oc2cc(O)cc(O)c12` [QUERCETIN], in that order: 132 µM, 1 and 132 µM.
In the case of `Cc1cn([C@H]2C[C@H](N=[N+]=[N-])[C@@H](CO)O2)c(=O)[nH]c1=O` [ZIDOVUDINE], the EC50 in data set [1] came to 0.04 µM.
